Here are results for 22 compounds from ChEMBL document CHEMBL4350962, “Expanding the Chemical Space of Withaferin A by Incorporating Silicon To Improve Its Clinical Potential on Human Ovarian Carcinoma Cells” (J Med Chem, 2019).

In general, IC50 refers to the concentration that inhibits the measured activity by half. A high value points to a need for much substance.

One data set relates to A2780. The data set is described as follows: Antiproliferative activity against cisplatin-sensitive human A2780 cells measured after 96 hrs by MTT assay. The format is functional, cell-based. The note with it: A2780, 96 h. The gist of the method: (§1)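 Cells kept in DMEM or RPMI 1640 with 10% FBS and 5% penicillin-streptomycin at 37 °C, 5% CO2, seeded at 1 x 10⁴ cells/mL and left 24 h to adhere. Compounds or vehicle added over a concentration range for 96 h, then MTT 4 h; formazan dissolved in DMSO, absorbance read at 540 nm relative to control. IC50 given as mean ± SD of three independent experiments in duplicate.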

Data set [1] is described as follows: Antiproliferative activity against cisplatin-resistant human A2780/CP70 cells measured after 96 hrs by MTT assay. The class given is functional. The following applies: A2780/CP70, 96 h. The gist of the method:
as §1
A general note: Formazan colour is commonly taken as a measure of viable cells.

The subject of a further data set is ARPE-19. The data set is described as follows: Cytotoxicity against human ARPE19 cells measured after 96 hrs by MTT assay. The class given is cell-based. The following applies: ARPE-19, 96 h. In outline: as §1
The nature of data set [2]: Selectivity index, ratio of IC50 for human ARPE19 cells to IC50 for cisplatin-sensitive human A2780 cells. The format is toxicity. The following applies: ARPE19 cells versus cisplatin-sensitive A2780 cells, read-out: Ratio IC50.
Data set [3] can be described thus: Selectivity index, ratio of IC50 for human ARPE19 cells to IC50 for cisplatin-resistant human A2780/CP70 cells. The note with it: ARPE19 cells versus cisplatin-resistant A2780/CP70 cells, read-out: Ratio IC50. The format is toxicity.

Take `CCC[Si](CCC)(CCC)OCC1=C(C)C[C@H]([C@@H](C)[C@H]2CC[C@H]3[C@@H]4C[C@H]5O[C@]56C(=O)C=CC(=O)[C@]6(C)[C@H]4CC[C@]23C)OC1=O`: the values for the IC50 (with A2780; in data set [1]; with ARPE-19) were 69 nM, 21 nM and 1740 nM, respectively. Also, the selectivity ratio in data set [2] amounted to 25.2; in data set [3], 82.9.

With `CC1=C(CO[Si](C)(C)C(C)C)C(=O)O[C@@H]([C@@H](C)[C@H]2CC[C@H]3[C@@H]4C[C@H]5O[C@]56[C@@H](O)C=CC(=O)[C@]6(C)[C@H]4CC[C@]23C)C1`, the IC50 came to 34 nM in the data set with A2780, 35 nM in data set [1] and 6500 nM in the data set on ARPE-19. Moreover, the selectivity ratio was found to be 191 in data set [2] and 186 in data set [3].

With `CCCC[Si](CCCC)(CCCC)OCC1=C(C)C[C@H]([C@@H](C)[C@H]2CC[C@H]3[C@@H]4C[C@H]5O[C@]56[C@@H](O)C=CC(=O)[C@]6(C)[C@H]4CC[C@]23C)OC1=O`, the IC50 with A2780 is 27 nM; in data set [1], 22 nM; in the data set with ARPE-19, 260 nM. In addition, the selectivity ratio in data set [2] was determined as 9.6; in data set [3], 11.8.

As for `CC1=C(CO[Si](C)(C)c2ccccc2)C(=O)O[C@@H]([C@@H](C)[C@H]2CC[C@H]3[C@@H]4C[C@H]5O[C@]56C(=O)C=CC(=O)[C@]6(C)[C@H]4CC[C@]23C)C1`, the half-maximal inhibitory concentration (IC50) in the data set with A2780 was 59 nM; in data set [1], > 100 nM; in the data set with ARPE-19, 2300 nM. Further, the selectivity ratio in data set [2] worked out at 39.1.

Regarding `C=C[Si](C)(C)OCC1=C(C)C[C@H]([C@@H](C)[C@H]2CC[C@H]3[C@@H]4C[C@H]5O[C@]56[C@@H](O)C=CC(=O)[C@]6(C)[C@H]4CC[C@]23C)OC1=O`, the IC50 in the data set on A2780 stood at 27 nM; in data set [1] it was 31 nM; with ARPE-19 it was 86 nM. In addition, the selectivity ratio in data set [2] came out at 3.2; in data set [3], 2.8.

`CC1=C(CO[Si](C)(C)c2ccccc2)C(=O)O[C@@H]([C@@H](C)[C@H]2CC[C@H]3[C@@H]4C[C@H]5O[C@]56[C@@H](O[Si](C)(C)c5ccccc5)C=CC(=O)[C@]6(C)[C@H]4CC[C@]23C)C1`: the values for the IC50 (in the data set on A2780; in data set [1]; in the data set on ARPE-19) were 2.9 nM, 29 nM and 309 nM, respectively. Further, the selectivity ratio in data set [2] stood at 107; in data set [3], 10.7.

Take `CCCC[Si](CCCC)(CCCC)OCC1=C(C)C[C@H]([C@@H](C)[C@H]2CC[C@H]3[C@@H]4C[C@H]5O[C@]56C(=O)C=CC(=O)[C@]6(C)[C@H]4CC[C@]23C)OC1=O`: the IC50 with A2780 was 53 nM; in data set [1], > 100 nM; in the data set on ARPE-19, 617 nM. Further, the selectivity ratio in data set [2] came to 11.6.

Turning to `CC1=C(CO[Si](C)(C)C(C)C)C(=O)O[C@@H]([C@@H](C)[C@H]2CC[C@H]3[C@@H]4C[C@H]5O[C@]56[C@@H](O)[C@@H](n5ccnc5)CC(=O)[C@]6(C)[C@H]4CC[C@]23C)C1`, the figures for the half-maximal inhibitory concentration (IC50) (with A2780; in data set [1]; in the data set on ARPE-19) were 20 nM, 19 nM and 52 nM, respectively. Moreover, the results for the selectivity ratio in data set [2] and in data set [3] were 2.6 and 2.7, respectively.

With `CC1=C(CO)C(=O)O[C@@H]([C@@H](C)[C@H]2CC[C@H]3[C@@H]4C[C@H]5O[C@]56C(=O)C=CC(=O)[C@]6(C)[C@H]4CC[C@]23C)C1`, the IC50 in the data set with A2780 is 7.3 nM; in data set [1] it was < 1 nM; in the data set with ARPE-19, 32 nM. For the same compound, the selectivity ratio was 4.3 in data set [2] and > 32 in data set [3].

For `CC1=C(CO[Si](C)(c2ccccc2)c2ccccc2)C(=O)O[C@@H]([C@@H](C)[C@H]2CC[C@H]3[C@@H]4C[C@H]5O[C@]56[C@@H](O)C=CC(=O)[C@]6(C)[C@H]4CC[C@]23C)C1`, the half-inhibitory concentration (IC50) in the data set with A2780 was determined as 22 nM; in data set [1] it was 28.3 nM; with ARPE-19, 70 nM. The selectivity ratio in data set [2] was determined as 3.2; in data set [3], 2.5.

Regarding `CCC[Si](CCC)(CCC)OCC1=C(C)C[C@H]([C@@H](C)[C@H]2CC[C@H]3[C@@H]4C[C@H]5O[C@]56[C@@H](O)C=CC(=O)[C@]6(C)[C@H]4CC[C@]23C)OC1=O`, the figures for the IC50 (with A2780; in data set [1]; in the data set on ARPE-19) were 32 nM, 3.6 nM and 30 nM, respectively. Moreover, the selectivity ratio in data set [2] was determined as 0.9; in data set [3], 8.3.

`CC1=C(CO)C(=O)O[C@@H]([C@@H](C)[C@H]2CC[C@H]3[C@@H]4C[C@H]5O[C@]56[C@@H](O)C=CC(=O)[C@]6(C)[C@H]4CC[C@]23C)C1` [WITHAFERIN A]: the IC50 in the data set on A2780 amounted to 32.7 nM; in data set [1] it was 32 nM; in the data set on ARPE-19 it was 37 nM. The selectivity ratio in data set [2] amounted to 1.1; in data set [3], 1.2.

In the case of `CC1=C(CO[Si](C)(c2ccccc2)c2ccccc2)C(=O)O[C@@H]([C@@H](C)[C@H]2CC[C@H]3[C@@H]4C[C@H]5O[C@]56C(=O)C=CC(=O)[C@]6(C)[C@H]4CC[C@]23C)C1`, the IC50 with A2780 was 35 nM; in data set [1] it was > 100 nM; in the data set on ARPE-19 it was 2050 nM. Also, in data set [2], the selectivity ratio came to 58.6.

For the compound `CCCCCCCC[Si](C)(C)OCC1=C(C)C[C@H]([C@@H](C)[C@H]2CC[C@H]3[C@@H]4C[C@H]5O[C@]56[C@@H](O[Si](C)(C)CCCCCCCC)C=CC(=O)[C@]6(C)[C@H]4CC[C@]23C)OC1=O`, the IC50 in the data set with A2780 was found to be 1.5 nM; in data set [1], 24.9 nM; with ARPE-19, 318 nM. The selectivity ratio in data set [2] amounted to 212; in data set [3], 12.8.

In the case of `CC[Si](CC)(CC)OCC1=C(C)C[C@H]([C@@H](C)[C@H]2CC[C@H]3[C@@H]4C[C@H]5O[C@]56[C@@H](O)C=CC(=O)[C@]6(C)[C@H]4CC[C@]23C)OC1=O`, the IC50 in the data set with A2780 is > 100 nM; in data set [1] it was 12.8 nM; in the data set with ARPE-19 it was 30 nM. Further, the selectivity ratio in data set [3] is 2.3.

For `CC1=C(CO[Si](c2ccccc2)(c2ccccc2)C(C)(C)C)C(=O)O[C@@H]([C@@H](C)[C@H]2CC[C@H]3[C@@H]4C[C@H]5O[C@]56[C@@H](O)C=CC(=O)[C@]6(C)[C@H]4CC[C@]23C)C1`, the IC50 with A2780 was determined as 46 nM; in data set [1], 29 nM; in the data set on ARPE-19, 2300 nM. Further, the selectivity ratio in data set [2] stood at 49.9; in data set [3] it was 79.1.

Take `CC[Si](CC)(CC)OCC1=C(C)C[C@H]([C@@H](C)[C@H]2CC[C@H]3[C@@H]4C[C@H]5O[C@]56C(=O)C=CC(=O)[C@]6(C)[C@H]4CC[C@]23C)OC1=O`: the IC50 is 35 nM with A2780, 20 nM in data set [1] and 1870 nM in the data set with ARPE-19. The selectivity ratio was 53.5 in data set [2] and 93.5 in data set [3].

Regarding `CC1=C(CO[Si](C(C)C)(C(C)C)C(C)C)C(=O)O[C@@H]([C@@H](C)[C@H]2CC[C@H]3[C@@H]4C[C@H]5O[C@]56[C@@H](O)C=CC(=O)[C@]6(C)[C@H]4CC[C@]23C)C1`, the concentration for half-maximal inhibition (IC50) in the data set with A2780 worked out at 30 nM; in data set [1], 62 nM; with ARPE-19, 62 nM. The results for the selectivity ratio in data set [2] and in data set [3] were 2.1 and 1, respectively.

For `CC1=C(CO[Si](C)(C)C)C(=O)O[C@@H]([C@@H](C)[C@H]2CC[C@H]3[C@@H]4C[C@H]5O[C@]56C(=O)C=CC(=O)[C@]6(C)[C@H]4CC[C@]23C)C1`, the values for the IC50 (in the data set on A2780; in data set [1]; in the data set with ARPE-19) were 41 nM, 68.8 nM and 820 nM, respectively. Further, the results for the selectivity ratio in data set [2] and in data set [3] were 20 and 11.9, respectively.

On to `C=C[Si](C)(C)OCC1=C(C)C[C@H]([C@@H](C)[C@H]2CC[C@H]3[C@@H]4C[C@H]5O[C@]56[C@@H](O[Si](C)(C)C=C)C=CC(=O)[C@]6(C)[C@H]4CC[C@]23C)OC1=O`, for which the IC50 in the data set with A2780 was 33 nM; in data set [1] it was 27.5 nM; in the data set on ARPE-19, 92 nM. Also, the selectivity ratio in data set [2] turned out to be 2.8; in data set [3], 3.4.

On to `CC1=C(CO[Si](C)(C)C(C)C)C(=O)O[C@@H]([C@@H](C)[C@H]2CC[C@H]3[C@@H]4C[C@H]5O[C@]56C(=O)C=CC(=O)[C@]6(C)[C@H]4CC[C@]23C)C1`, for which the half-inhibitory concentration (IC50) was 43 nM in the data set on A2780, 34 nM in data set [1] and 2140 nM in the data set with ARPE-19. Also, the values for the selectivity ratio in data set [2] and in data set [3] were 49.8 and 62.9, respectively.

Consider `CCCCCCCC[Si](C)(C)OCC1=C(C)C[C@H]([C@@H](C)[C@H]2CC[C@H]3[C@@H]4C[C@H]5O[C@]56[C@@H](O)C=CC(=O)[C@]6(C)[C@H]4CC[C@]23C)OC1=O`, for which the IC50 with A2780 came to 10 nM; in data set [1], 33 nM; in the data set with ARPE-19 it was 32 nM. In addition, the results for the selectivity ratio in data set [2] and in data set [3] were 3.2 and 1, respectively.
